HTR1E agonist: 5-HT1E (human) receptor agonism; CHO 5-HT1E Ga15 NFAT-bla reporter, FRET; 0% DMSO wells, 100% control agonist wells; activation, % at 6 µM; 65,000 compounds, 0.69% hits; AID 574;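 active = activation above a set limit, the screen-wide mean activation plus 3 SD, cut at about 8.5% in these data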;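 also: 100% = positive control agonist at 1 µM giving full maximal response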
S1P3 agonist: agonists of human S1P3 receptor; Q99500; S1P3 NFAT-BLA reporter cells, agonism, FRET ratio; relative to 1 µM S1P, basal subtracted; activation, % at 4.5 µM; 60,000 compounds, 0.1% hits;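 active = activation above the screen-wide mean plus 3 SD, cut at about 4.5% in these data, passing the limit was not always enough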
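material = human S1P3 NFAT-BLA reporter CHO cells | schedule = 4 h compound at 37 °C, 2 h substrate at RT | measured by = fluorescent BLA substrate, ex 405 nm, em 460/535 nm ratio | controls = 1 µM S1P reference | replication = primary once, confirmation triplicate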
S1P1 ag-PAM: activates or potentiates agonism at human S1P1 receptor; P21453; S1P1 CRE-bla cells, forskolin, beta-lactamase FRET, potentiator mode; S1P1 agonist co-added at EC20, 2 nM; 100% = saturating reference agonist, 0% = basal; activation, % at 9.5 µM; 56,000 compounds, 0.57% hits; AID 449;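 active = activation above a cutoff set at the mean activation of all tested compounds plus 3 SD, cut at about 54% in these data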;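 also: forskolin at 4 µM as EC80 and the EC20 agonist is SEW2871; 100% = SEW2871 at its EC100 plus forskolin at EC80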
HTR1A agonist: activates the human 5-HT1a serotonin receptor; P08908; CHO 5-HT1a Ga15 NFAT-bla reporter, FRET ratio; 0% basal, 100% maximal reference agonist; activation, % at 10 µM; 65,000 compounds, 0.56% hits; AID 567;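 active = activation above the screen-wide mean activation plus 3 SD, cut at about 19% in these data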;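 also: 0% = DMSO wells and 100% = 5-CT at EC100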
Target sequence (P08908 whole entry, looked up): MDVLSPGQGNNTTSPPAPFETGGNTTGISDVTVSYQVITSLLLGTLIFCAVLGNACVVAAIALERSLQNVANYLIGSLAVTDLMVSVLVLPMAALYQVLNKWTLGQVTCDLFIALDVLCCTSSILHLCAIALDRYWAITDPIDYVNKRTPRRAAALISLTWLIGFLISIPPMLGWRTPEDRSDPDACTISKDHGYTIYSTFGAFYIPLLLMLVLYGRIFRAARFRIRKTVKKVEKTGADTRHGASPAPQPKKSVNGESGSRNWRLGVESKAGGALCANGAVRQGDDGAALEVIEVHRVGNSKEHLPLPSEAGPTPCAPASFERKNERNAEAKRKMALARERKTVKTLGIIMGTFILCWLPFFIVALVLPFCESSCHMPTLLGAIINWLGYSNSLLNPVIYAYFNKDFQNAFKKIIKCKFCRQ
5HT1E antag: antagonists of human 5-HT1E serotonin receptor. P28566. CHO 5-HT1E Ga15 NFAT-bla reporter, FRET, antagonist. inhibition, % at 6 µM. 65,000 compounds, 0.99% hits;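 active = inhibition above a set limit, the mean inhibition across every tested compound plus 3 SD, cut at about 29% in these data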;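 also: signal is the 460 over 535 nm emission ratio of beta-lactamase substrate; 0% = agonist plus DMSO wells and 100% = wells without agonist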
5-HT1A blocker: blocks the human serotonin 5-HT1a receptor; inhibition, % at 10 µM; 62,000 compounds, 0.68% hits; P08908; CHO 5-HT1a Ga15 NFAT-bla reporter, antagonist mode;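 active = inhibition above the mean of all tested compounds plus 3 SD, cut at about 43% in these data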;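 also: receptor stimulated by 5-CT agonist at 100 nM near EC80; beta-lactamase reporter measured by ratiometric fluorescence of a cleavable substrate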
The depositor's hits bear a star. Sampled rows, rich in hits. Any-hit rate of the full collection: about 2.9%.

Screening CCOc1cc(S(=O)(=O)n2nc(C)cc2C)ccc1F returned HTR1E agonist 0, S1P3 agonist -1, S1P1 ag-PAM 5, HTR1A agonist 1, 5HT1E antag -2 and 5-HT1A blocker -3.
CCCCCOC(=O)c1[nH]c2c(c1C)C(=O)CC(c1ccco1)C2 (stereo unspecified) was read as HTR1E agonist -1, S1P3 agonist -2, S1P1 ag-PAM 24, HTR1A agonist 1, 5HT1E antag 82* and 5-HT1A blocker 66*.
`N[C@@H](Cc1ccc(O)c(I)c1)C(=O)O` gave HTR1E agonist 0, S1P3 agonist -1, S1P1 ag-PAM 6, HTR1A agonist 2 and 5HT1E antag -6.
`Cc1cc(C)c2c(=O)n(-c3ccccc3)[nH]c2n1` gave HTR1E agonist 13*, S1P3 agonist 0, S1P1 ag-PAM -6, HTR1A agonist 0, 5HT1E antag 1 and 5-HT1A blocker -6.
`Cc1ccc(C(c2nnnn2C(C)(C)C)N(Cc2ccco2)Cc2cccs2)cc1` (stereo unspecified) gave HTR1E agonist 0, S1P3 agonist -2, S1P1 ag-PAM -14, HTR1A agonist -2, 5HT1E antag 0 and 5-HT1A blocker 51*.
For CC(C)Cn1c(N)c(C(=O)COC(=O)c2ccc3c(c2)OCCO3)c(=O)n(C)c1=O the results were HTR1E agonist 0, S1P3 agonist 0, S1P1 ag-PAM 13, HTR1A agonist -2, 5HT1E antag -8 and 5-HT1A blocker -7.
Screening CSc1nc2sc3c(c2c2nnnn12)CCCC3 returned HTR1E agonist 14*, S1P3 agonist -2, S1P1 ag-PAM -9, HTR1A agonist 10 and 5HT1E antag -9.
For COc1ccc(-c2noc(CCCC(=O)NCCc3ccccc3)n2)cc1OC the results were HTR1E agonist 2, S1P3 agonist -1, S1P1 ag-PAM -13, HTR1A agonist -2, 5HT1E antag 1 and 5-HT1A blocker 8.
Screening CCOC(=O)c1c(C)[nH]c(C(=O)OC/C(O)=C(\C#N)c2nc3ccccc3[nH]2)c1C returned HTR1E agonist 3, S1P3 agonist 1, S1P1 ag-PAM -18, HTR1A agonist 0, 5HT1E antag 49* and 5-HT1A blocker 6.
Screening O=C(NCc1ccco1)c1cc2ccc(O)cc2oc1=O returned HTR1E agonist 38*, S1P3 agonist 12*, S1P1 ag-PAM -154, HTR1A agonist 189*, 5HT1E antag -57 and 5-HT1A blocker -237.
COc1ccccc1NC(=O)CSc1ncnc2c1oc1ccccc12 was read as HTR1E agonist 0, S1P3 agonist -1, S1P1 ag-PAM -26, HTR1A agonist 1, 5HT1E antag 36* and 5-HT1A blocker -2.
COc1ccccc1Nc1nc(N)nc(CSc2ncccn2)n1 was read as HTR1E agonist 0, S1P3 agonist 0, S1P1 ag-PAM -32, HTR1A agonist -1, 5HT1E antag 5 and 5-HT1A blocker -1.
For CCOC(=O)c1ccc(NC(=O)COC)cc1 the results were HTR1E agonist -1, S1P3 agonist 0, HTR1A agonist 0, 5HT1E antag 2 and 5-HT1A blocker -5.
Screening O=C(Nc1ccc(OC(F)F)c(Cl)c1)Nc1ccc2c(c1)OCO2 returned HTR1E agonist 0, S1P3 agonist -1, S1P1 ag-PAM 59*, HTR1A agonist -2, 5HT1E antag 9 and 5-HT1A blocker 61*.
For CC(=O)N1CCN(c2ccccc2NC(=O)COc2ccc(Cl)cc2Cl)CC1 the results were HTR1E agonist 0, S1P3 agonist -1, S1P1 ag-PAM 30, HTR1A agonist 2, 5HT1E antag 15 and 5-HT1A blocker 29.
CCOC(=O)c1ccc(NC(=O)Nc2ccc3c4c(cccc24)C(=O)N3CC)cc1 was read as HTR1E agonist 0, S1P3 agonist -1, S1P1 ag-PAM -11, HTR1A agonist -3, 5HT1E antag 30* and 5-HT1A blocker 1.
For CCOC(=O)c1ccc2c(c1)nc(SCC(=O)N1CCCCC1)n2CC the results were HTR1E agonist 0, S1P3 agonist -1, S1P1 ag-PAM 15, HTR1A agonist -1, 5HT1E antag 10 and 5-HT1A blocker 1.
`Cc1nc(N2CCN(Cc3nc4ccccc4[nH]3)CC2)c2oc3ccccc3c2n1` gave HTR1E agonist 28*, HTR1A agonist 3, 5HT1E antag 31* and 5-HT1A blocker 11.
`N#CC1=C(SCC(=O)NC23CC4CC(CC(C4)C2)C3)NC(=O)C(C#N)C12CCCCC2` (stereo unspecified) gave HTR1E agonist 0, S1P3 agonist 0, HTR1A agonist -1, 5HT1E antag 1 and 5-HT1A blocker 7.
Cc1nc(N2CCN(C)CC2)[nH]c(=O)c1Cc1cccc2ccccc12 was read as HTR1E agonist 1, S1P3 agonist 0, S1P1 ag-PAM -4, HTR1A agonist -6, 5HT1E antag 10 and 5-HT1A blocker 1.
Screening Fc1cccc(-c2cc3nc4c(c(N5CCOCC5)n3n2)CCCC4)c1 returned HTR1E agonist -1, S1P3 agonist 0, S1P1 ag-PAM -12, HTR1A agonist -2, 5HT1E antag 30* and 5-HT1A blocker 21.
For Cc1cc(N2C3CCC2CC(O)(c2ccc(F)cc2)C3)nc(-c2ccccc2)n1 (stereo unspecified) the results were HTR1E agonist -1, S1P3 agonist -1, S1P1 ag-PAM 17, HTR1A agonist -1, 5HT1E antag 23 and 5-HT1A blocker 43*.
Cc1[nH]c2ccccc2c1C(O)CN1CCN(c2cccc(C(F)(F)F)c2)CC1 (stereo unspecified) was read as HTR1E agonist 14*, S1P3 agonist -2, S1P1 ag-PAM 24, HTR1A agonist 46*, 5HT1E antag 11 and 5-HT1A blocker 37.
Screening Cc1ccccc1OCc1nc(-c2ccc(NC(=O)c3ccco3)cc2)no1 returned HTR1E agonist 0, HTR1A agonist 3, 5HT1E antag -13 and 5-HT1A blocker 0.
`CCOC(=O)N1CCC(Nc2c(NCCCN(CC)c3cccc(C)c3)c(=O)c2=O)CC1` gave HTR1E agonist 22*, S1P3 agonist -1, S1P1 ag-PAM -8, HTR1A agonist -2, 5HT1E antag -8 and 5-HT1A blocker -16.
Screening COc1cccc2cc(C(=O)N3CCc4ccccc43)c(=O)oc12 returned HTR1E agonist -1, S1P3 agonist -1, S1P1 ag-PAM 3, HTR1A agonist -4, 5HT1E antag -8 and 5-HT1A blocker -12.
For CCOC(=O)CCc1c(C)c2ccc(O)cc2oc1=O the results were HTR1E agonist 0, S1P3 agonist 0, HTR1A agonist 1, 5HT1E antag -7 and 5-HT1A blocker -12.
CCOc1cc(S(=O)(=O)NCc2ccccn2)c(C)cc1C was read as HTR1E agonist 0, S1P3 agonist -1, S1P1 ag-PAM -13, HTR1A agonist 53*, 5HT1E antag 5 and 5-HT1A blocker 2.
